Structures are written as SMILES. Values after ≈ are worked out from the molar mass of the structure shown. Bounds are passed on as bounds.

Holding throughout (type): functional
Test [1] concerns Staphylococcus aureus. The experiment in a line: Antimicrobial activity against drug-susceptible Staphylococcus aureus 2 after 20 hrs by agar dilution method. Conditions: Staphylococcus aureus, 20 h; read-out: MIC. In a few lines: (§1)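 Agar dilution MIC. S. aureus seed culture was grown in sensitivity test broth. Cell suspension (about 10⁶ CFU/ml) was inoculated onto sensitivity disk agar with 5% horse blood and incubated at 37 °C for 20 h. MIC was the lowest drug concentration that prevented visible growth.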
(In general: In agar dilution the substance is mixed into plates at graded concentrations.)

In test [2] the test system is Staphylococcus aureus. Description: Antimicrobial activity against Staphylococcus aureus 5 expressing inducible ermB after 20 hrs by agar dilution method. Conditions: Staphylococcus aureus, 20 h; read-out: MIC. The essentials: as §1
Test [3] has as its system Staphylococcus aureus. Description: Antimicrobial activity against Staphylococcus aureus 4 constitutively expressing ermA after 20 hrs by agar dilution method. In a few lines:
as §1

The subject of test [4] is Moraxella catarrhalis. Description: Antimicrobial activity against drug-susceptible Moraxella catarrhalis 1 after 20 hrs by agar dilution method. Conditions: Moraxella catarrhalis, 20 h; read-out: MIC. The essentials: (§2)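 Streptococci, H. influenzae and M. catarrhalis were precultured on blood agar plates. Suspensions of about 10⁶ CFU/ml were inoculated onto sensitivity disk agar supplemented with 5% horse blood and incubated at 37 °C for 20 h. MIC was read as the lowest drug concentration with no visible growth.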

Test [5] relates to Streptococcus pyogenes. Description: Antimicrobial activity against Streptococcus pyogenes 2 constitutively expressing ermB after 20 hrs by agar dilution method. The essentials:
as §2

The subject of test [6] is Haemophilus influenzae. The experiment in a line: Antimicrobial activity against drug-susceptible Haemophilus influenzae 3 after 20 hrs by agar dilution method. Conditions: Haemophilus influenzae, 20 h; read-out: MIC. In a few lines:
as §2

Test [7] relates to Streptococcus pneumoniae. The experiment in a line: Antimicrobial activity against drug-susceptible Streptococcus pneumoniae DP1 Type1 after 20 hrs by agar dilution method. Conditions: Streptococcus pneumoniae, 20 h; read-out: MIC. In a few lines: as §2
In test [8] the test system is Haemophilus influenzae. The experiment in a line: Antimicrobial activity against drug-susceptible Haemophilus influenzae 2 after 20 hrs by agar dilution method. As to conditions: Haemophilus influenzae, 20 h; read-out: MIC. The essentials: as §2
Test [9] has as its system Streptococcus pneumoniae. The experiment in a line: Antimicrobial activity against Streptococcus pneumoniae 6 constitutively expressing ermB after 20 hrs by agar dilution method. As to conditions: Streptococcus pneumoniae, 20 h; read-out: MIC. The essentials: as §2
Test [10] concerns Moraxella catarrhalis. The experiment in a line: Antimicrobial activity against drug-susceptible Moraxella catarrhalis 2 after 20 hrs by agar dilution method. As to conditions: Moraxella catarrhalis, 20 h; read-out: MIC. The essentials:
as §2

Test [11] relates to Streptococcus pneumoniae. The experiment in a line: Antimicrobial activity against Streptococcus pneumoniae 5 constitutively expressing ermB/mefA after 20 hrs by agar dilution method. As to conditions: Streptococcus pneumoniae, 20 h; read-out: MIC. In a few lines:
as §2

Test [12] deals with Streptococcus pyogenes. Description: Antimicrobial activity against Streptococcus pyogenes 3 expressing mefA after 20 hrs by agar dilution method. As to conditions: Streptococcus pyogenes, 20 h; read-out: MIC. In a few lines: as §2
Test [13] deals with Streptococcus pneumoniae. The experiment in a line: Antimicrobial activity against Streptococcus pneumoniae 10 expressing mefA after 20 hrs by agar dilution method. As to conditions: Streptococcus pneumoniae, 20 h; read-out: MIC. The essentials: as §2
The test system of test [14] is Streptococcus pneumoniae. Description: Antimicrobial activity against Streptococcus pneumoniae 8 expressing inducible ermB after 20 hrs by agar dilution method. As to conditions: Streptococcus pneumoniae, 20 h; read-out: MIC. In a few lines:
as §2

In test [15] the test system is Staphylococcus aureus. Description: Antimicrobial activity against Staphylococcus aureus 6 expressing inducible ermB after 20 hrs by agar dilution method. The essentials:
as §1

Test [16] deals with Streptococcus pyogenes. Description: Antimicrobial activity against drug-susceptible Streptococcus pyogenes 1 after 20 hrs by agar dilution method. Conditions: Streptococcus pyogenes, 20 h; read-out: MIC. The essentials:
as §2

Test [17] has as its system Staphylococcus aureus. The experiment in a line: Antimicrobial activity against drug-susceptible Staphylococcus aureus 3 after 20 hrs by agar dilution method. Conditions: Staphylococcus aureus, 20 h; read-out: MIC. In a few lines:
as §1

Test [18] deals with Staphylococcus aureus. Description: Antimicrobial activity against drug-susceptible Staphylococcus aureus 209P JC-1 after 20 hrs by agar dilution method. Conditions: Staphylococcus aureus, 209P, 20 h; read-out: MIC. In a few lines:
as §1

The test system of test [19] is Streptococcus pneumoniae. Description: Antimicrobial activity against Streptococcus pneumoniae 9 expressing mefA after 20 hrs by agar dilution method. As to conditions: Streptococcus pneumoniae, 20 h; read-out: MIC. The essentials: as §2
The subject of test [20] is Haemophilus influenzae. The experiment in a line: Antimicrobial activity against drug-susceptible Haemophilus influenzae 4 after 20 hrs by agar dilution method. As to conditions: Haemophilus influenzae, 20 h; read-out: MIC. The essentials: as §2
Test [21] relates to Streptococcus pneumoniae. Description: Antimicrobial activity against Streptococcus pneumoniae 7 expressing inducible ermB after 20 hrs by agar dilution method. Conditions: Streptococcus pneumoniae, 20 h; read-out: MIC. In a few lines: as §2
Test [22] deals with Streptococcus pneumoniae. Description: Antimicrobial activity against drug-susceptible Streptococcus pneumoniae 2 after 20 hrs by agar dilution method. Conditions: Streptococcus pneumoniae, 20 h; read-out: MIC. In a few lines:
as §2

In test [23] the test system is Haemophilus influenzae. The experiment in a line: Antimicrobial activity against drug-susceptible Haemophilus influenzae 1 after 20 hrs by agar dilution method. Conditions: Haemophilus influenzae, 20 h; read-out: MIC. The essentials: as §2

Regarding `CCOC(=O)[C@H]1[C@H](C)O[C@@H](O[C@H]2[C@H](N(C)C)[C@@H](O)[C@H](O[C@H]3[C@@H](CC=O)C[C@@H](C)[C@@H](OC(C)=O)CN(CCCCc4ccccc4)CCC[C@@H](C)OC(=O)C[C@@H](OC(=O)CC)[C@@H]3OC)O[C@@H]2C)C[C@@]1(C)OC(C)=O`, the MIC in the test on Staphylococcus aureus [1] is 2 µg/mL (≈ 1.93 µM); with Staphylococcus aureus [2] it was 1 µg/mL (≈ 0.966 µM); in the test with Staphylococcus aureus [3] it was above 128 µg/mL; with Moraxella catarrhalis [4], 1 µg/mL (≈ 0.966 µM); with Streptococcus pyogenes [5], above 128 µg/mL; in the test on Haemophilus influenzae [6], above 128 µg/mL. For the same molecule, the MIC in the test on Streptococcus pneumoniae [7] is 0.25 µg/mL (≈ 0.241 µM); in the test on Haemophilus influenzae [8], 4 µg/mL (≈ 3.86 µM); in the test with Streptococcus pneumoniae [9], above 128 µg/mL; in the test on Moraxella catarrhalis [10], 2 µg/mL (≈ 1.93 µM); in the test with Streptococcus pneumoniae [11] it was above 128 µg/mL; with Streptococcus pyogenes [12] it was 1 µg/mL (≈ 0.966 µM). In addition, the MIC with Streptococcus pneumoniae [13] came to 0.13 µg/mL (≈ 0.126 µM); in the test on Streptococcus pneumoniae [14], 4 µg/mL (≈ 3.86 µM); in the test on Staphylococcus aureus [15], 2 µg/mL (≈ 1.93 µM); in the test on Streptococcus pyogenes [16], 0.25 µg/mL (≈ 0.241 µM); in the test with Staphylococcus aureus [17], 1 µg/mL (≈ 0.966 µM); in the test on Staphylococcus aureus [18], 0.5 µg/mL (≈ 0.483 µM). In addition, the MIC in the test with Streptococcus pneumoniae [19] was 0.25 µg/mL (≈ 0.241 µM); in the test on Haemophilus influenzae [20], above 128 µg/mL; in the test with Streptococcus pneumoniae [21], 4 µg/mL (≈ 3.86 µM); with Streptococcus pneumoniae [22], 0.25 µg/mL (≈ 0.241 µM); in the test on Haemophilus influenzae [23], above 128 µg/mL.

Regarding `CCOC(=O)[C@H]1[C@H](C)O[C@@H](O[C@H]2[C@H](N(C)C)[C@@H](O)[C@H](O[C@H]3[C@@H](CC=O)C[C@@H](C)[C@@H](OC(C)=O)CN(CCCCc4ccccc4)CCCNC(=O)C[C@@H](OC(=O)CC)[C@@H]3OC)O[C@@H]2C)C[C@@]1(C)OC(C)=O`, the MIC was 1 µg/mL (≈ 0.994 µM) in the test on Staphylococcus aureus [1]; 0.25 µg/mL (≈ 0.248 µM) in the test with Staphylococcus aureus [2]; above 128 µg/mL in the test on Staphylococcus aureus [3]; 0.25 µg/mL (≈ 0.248 µM) in the test with Moraxella catarrhalis [4]; above 128 µg/mL in the test on Streptococcus pyogenes [5]; 2 µg/mL (≈ 1.99 µM) with Haemophilus influenzae [6]. The MIC was 0.25 µg/mL (≈ 0.248 µM) in the test with Streptococcus pneumoniae [7]; 0.5 µg/mL (≈ 0.497 µM) with Haemophilus influenzae [8]; above 128 µg/mL in the test on Streptococcus pneumoniae [9]; 0.25 µg/mL (≈ 0.248 µM) in the test on Moraxella catarrhalis [10]; above 128 µg/mL in the test with Streptococcus pneumoniae [11]; 0.5 µg/mL (≈ 0.497 µM) in the test on Streptococcus pyogenes [12]. For the same molecule, the MIC in the test on Streptococcus pneumoniae [13] was 0.25 µg/mL (≈ 0.248 µM); with Streptococcus pneumoniae [14], 32 µg/mL (≈ 31.8 µM); against Staphylococcus aureus [15], 1 µg/mL (≈ 0.994 µM); with Streptococcus pyogenes [16], 0.13 µg/mL (≈ 0.129 µM); with Staphylococcus aureus [17], 0.5 µg/mL (≈ 0.497 µM); in the test on Staphylococcus aureus [18] it was 0.25 µg/mL (≈ 0.248 µM). Moreover, the MIC stood at 0.25 µg/mL (≈ 0.248 µM) in the test on Streptococcus pneumoniae [19]; 4 µg/mL (≈ 3.98 µM) in the test with Haemophilus influenzae [20]; 32 µg/mL (≈ 31.8 µM) with Streptococcus pneumoniae [21]; 0.5 µg/mL (≈ 0.497 µM) in the test with Streptococcus pneumoniae [22]; 16 µg/mL (≈ 15.9 µM) with Haemophilus influenzae [23].

Consider `CCOC(=O)[C@H]1[C@H](C)O[C@@H](O[C@H]2[C@H](N(C)C)[C@@H](O)[C@H](O[C@H]3[C@@H](CC=O)C[C@@H](C)[C@@H](O)CN(CCCc4ccnc5ccccc45)CC[C@@H](C)OC(=O)C[C@@H](OC(=O)CC)[C@@H]3OC)O[C@@H]2C)C[C@@]1(C)OC(C)=O`, for which the MIC is 0.5 µg/mL (≈ 0.492 µM) in the test with Staphylococcus aureus [1]; 0.13 µg/mL (≈ 0.128 µM) with Staphylococcus aureus [2]; above 128 µg/mL in the test with Staphylococcus aureus [3]; 0.25 µg/mL (≈ 0.246 µM) in the test on Moraxella catarrhalis [4]; above 128 µg/mL in the test on Streptococcus pyogenes [5]; 8 µg/mL (≈ 7.87 µM) in the test on Haemophilus influenzae [6]. Besides, the MIC was 0.06 µg/mL (≈ 0.059 µM) with Streptococcus pneumoniae [7]; 1 µg/mL (≈ 0.984 µM) in the test with Haemophilus influenzae [8]; above 128 µg/mL with Streptococcus pneumoniae [9]; 0.25 µg/mL (≈ 0.246 µM) in the test on Moraxella catarrhalis [10]; above 128 µg/mL with Streptococcus pneumoniae [11]; 0.13 µg/mL (≈ 0.128 µM) in the test on Streptococcus pyogenes [12]. The MIC in the test with Streptococcus pneumoniae [13] stood at 0.13 µg/mL (≈ 0.128 µM); in the test on Streptococcus pneumoniae [14], 8 µg/mL (≈ 7.87 µM); against Staphylococcus aureus [15], 0.25 µg/mL (≈ 0.246 µM); with Streptococcus pyogenes [16], 0.06 µg/mL (≈ 0.059 µM); in the test with Staphylococcus aureus [17] it was 0.25 µg/mL (≈ 0.246 µM); with Staphylococcus aureus [18], 0.13 µg/mL (≈ 0.128 µM). For the same molecule, the MIC with Streptococcus pneumoniae [19] worked out at 0.13 µg/mL (≈ 0.128 µM); in the test with Haemophilus influenzae [20], 8 µg/mL (≈ 7.87 µM); in the test on Streptococcus pneumoniae [21], 4 µg/mL (≈ 3.94 µM); with Streptococcus pneumoniae [22], 0.06 µg/mL (≈ 0.059 µM); in the test with Haemophilus influenzae [23], 16 µg/mL (≈ 15.7 µM).

Values taken from ChEMBL document CHEMBL1151705, “Novel azalides derived from 16-membered macrolides. Part II: Isolation of the linear 9-formylcarboxylic acid and its sequential macrocyclization with an amino alcohol or an azidoamine” (2008).
